Results on eight compounds are retold here after ChEMBL document CHEMBL1154145, “Inhibitory effect of macabarterin, a polyoxygenated ellagitannin from Macaranga barteri, on human neutrophil respiratory burst activity” (J Nat Prod, 2008).

≈ marks a conversion by molar mass, not a printed value.

Test [1] is described as follows: Antiinflammatory activity in human neutrophils assessed as respiratory burst inhibition at 1000 ug/ml by WST-1 assay. Format: functional. To be noted: Neutrophil. In a few lines:
(§1)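 Neutrophils came from heparinized blood of healthy volunteers, diluted with modified Hank's solution (MHS, pH 7.4), left 20 min at RT, then Ficoll-separated (>97% trypan-blue viable). 1.0 × 10^4 cells/mL in MHS with 250 µM WST-1 and compound were equilibrated at 37 °C. Opsonized zymosan A (15 mg/mL, pooled human serum) was added to start the reaction. A450 was read. Inhibition was calculated against a DMSO blank from five replicates.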

Test [2] is described as follows: Antiinflammatory activity in human neutrophils assessed inhibition of superoxide anions production. Format: functional, cell-based. To be noted: Neutrophil. In a few lines: as §1

Usually inhibition stands for the change of the read-out against control, counted positive when it falls. Take `COc1c(O)cc2c(=O)oc3c(O)c(O)cc4c(=O)oc1c2c34`: in test [1], the inhibition at 1000 µg/mL was 13.7%. Turning to `COc1c(O[C@@H]2OC[C@@H](O)[C@H](O)[C@H]2O)cc2c(=O)oc3c(O)c(O)cc4c(=O)oc1c2c34`, the inhibition at 1000 µg/mL in test [1] worked out at 29.1%.

Broadly, the IC50 is the point on the concentration scale where inhibition reaches its midpoint. Read a low IC50 as greater potency in that assay. Regarding `CC(=O)Oc1ccccc1C(=O)O` [ASPIRIN], the inhibition at 1000 µg/mL in test [1] came to 70.5%. In addition, the IC50 in test [2] came to 279 µg/mL (≈ 1550 µM). Take `O=c1oc2c(O)c(O)cc3c(=O)oc4c(O)c(O)cc1c4c23` [ELLAGIC ACID]: the inhibition at 1000 µg/mL in test [1] was found to be 27.1%. Same read-out and setting: in the case of `O=C(O)c1cc(O)c(O)c(O)c1` [GALLIC ACID] it was 42.9%. For `COc1ccc2c(c1)c(CC(=O)O)c(C)n2C(=O)c1ccc(Cl)cc1` [INDOMETHACIN], the inhibition at 1000 µg/mL in test [1] stood at 58.8%. Further, the IC50 in test [2] amounted to 758 µg/mL (≈ 2120 µM).

With `O=C(O[C@@H]1O[C@@H]2COC(=O)c3cc(O)c(O)c(O)c3-c3c(cc(O)c(O)c3O)C(=O)O[C@@H]3[C@H]1OC(=O)c1cc(O)c(O)c4c1C1C5(C[C@]6(O)OC[C@@H](O)[C@@H]6C[C@@H]5C(O)(O)C(O)(O)[C@]1(O)O4)C(=O)O[C@@H]32)c1cc(O)c(O)c(O)c1` (stereo partly specified) [MACABARTERIN], in test [1], the inhibition at 1000 µg/mL was 73.2%. The same compound showed an IC50 in test [2] of 821 µg/mL (≈ 746 µM).

Consider `COc1cc2ccc(=O)oc2cc1O` [SCOPOLETIN], for which the inhibition at 1000 µg/mL in test [1] is 31.2%.
